Data published in ChEMBL document CHEMBL1687891, “Triterpenoid saponins from Symplocos lancifolia” (2011).
≈ marks a conversion by molar mass, not a printed value. Calls of active or inactive are those of the source. The calls are words filed in the database; no cut-off is given here.

Assays:
Staphylococcus aureus [1] = assay: Antibacterial activity against Staphylococcus aureus ATCC 25923 assessed as inhibition zone after 18 hrs by disk diffusion method; format: functional, organism-based
How it was run: (§1)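 Samples were prepared at 10 mg/mL in water, and 50 µL was applied to 8 mm paper disks. Disks were placed on Mueller-Hinton agar in 9 cm dishes, pre-inoculated with a suspension made from one colony in distilled water. Plates were incubated 18 h at 37 °C, then the inhibition zone was measured.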

Enterococcus faecalis [2] = assay: Antibacterial activity against Enterococcus faecalis ATCC 29212 assessed as inhibition zone after 18 hrs by disk diffusion method; format: functional, organism-based; how it was run: as §1
Escherichia coli [3] = assay: Antibacterial activity against Escherichia coli ATCC 25922 assessed as inhibition zone after 18 hrs by disk diffusion method; format: functional, organism-based; how it was run: as §1
Pseudomonas aeruginosa [4] = assay: Antibacterial activity against Pseudomonas aeruginosa ATCC 27853 assessed as inhibition zone after 18 hrs by disk diffusion method; format: functional, organism-based; how it was run: as §1
Enterococcus faecalis [5] = assay: Antibacterial activity against Enterococcus faecalis ATCC 29212 assessed as clear zone after 18 hrs by TLC bioautography; format: functional, organism-based
How it was run: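 After the TLC run, the solvent was evaporated. Plates were overlaid with Mueller-Hinton agar seeded with bacteria in nutrient broth and incubated 18 h at 37 °C in a humidified chamber. They were then sprayed with p-iodonitrotetrazolium bromide (2 mg/mL) and incubated 2 h. Clear zones were scored as antibacterial activity.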

Staphylococcus aureus [6] = assay: Antibacterial activity against Staphylococcus aureus assessed as growth inhibition by liquid microdilution assay; format: functional
How it was run: (§2)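 MIC was determined by liquid broth microdilution growth inhibition against standard strains.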

Enterococcus faecalis [7] = assay: Antibacterial activity against Enterococcus faecalis assessed as growth inhibition by liquid microdilution assay; format: functional; how it was run: as §2
Escherichia coli [8] = assay: Antibacterial activity against Escherichia coli assessed as growth inhibition by liquid microdilution assay; format: functional; how it was run: as §2
Pseudomonas aeruginosa [9] = assay: Antibacterial activity against Pseudomonas aeruginosa as growth inhibition by liquid microdilution assay; format: functional; how it was run: as §2

For `C[C@@H]1O[C@@H](O[C@H]2C(OC(=O)[C@]34CCC(C)(C)C[C@H]3C3=CC[C@@H]5[C@@]6(C)C[C@@H](O)[C@H](O[C@@H]7O[C@H](CO)[C@@H](O)[C@H](O)[C@H]7O)[C@@](C)(CO)[C@@H]6CC[C@@]5(C)[C@]3(C)CC4)O[C@H](CO)[C@@H](O)[C@@H]2O)[C@H](O)[C@H](O)[C@H]1O` (stereo partly drawn), the inhibition (Staphylococcus aureus [1]) was “Active”, the inhibition (Enterococcus faecalis [2]) was “Active” and the inhibition (Escherichia coli [3]) was “Active”. For the same compound, the inhibition (Pseudomonas aeruginosa [4]) was “Active” and the inhibition (Enterococcus faecalis [5]) was “Active”.

For `C[C@@H]1O[C@@H](O[C@H]2[C@H](OC(=O)[C@]34CCC(C)(C)C[C@H]3C3=CC[C@@H]5[C@@]6(C)C[C@@H](O)[C@H](O[C@@H]7O[C@H](CO)[C@@H](O)[C@H](O)[C@H]7O)C(C)(C)[C@@H]6CC[C@@]5(C)[C@]3(C)CC4)O[C@H](CO)[C@@H](O)[C@@H]2O)[C@H](O)[C@H](O)[C@H]1O`, the inhibition (Staphylococcus aureus [1]) was “Active”, the inhibition (Enterococcus faecalis [2]) was “Active” and the inhibition (Escherichia coli [3]) was “Active”. The inhibition (Pseudomonas aeruginosa [4]) was “Active” and the inhibition (Enterococcus faecalis [5]) was “Active”.

`C[C@H]1[C@H](C)CC[C@]2(C(=O)OC3O[C@H](CO)[C@@H](O)[C@H](O)[C@H]3O[C@@H]3O[C@@H](C)[C@H](O)[C@@H](O)[C@H]3O)CC[C@]3(C)C(=CC[C@@H]4[C@@]5(C)C[C@@H](O)[C@H](O[C@@H]6O[C@H](CO)[C@@H](O)[C@H](O)[C@H]6O)[C@@](C)(CO)[C@@H]5CC[C@]43C)[C@H]12` (stereo partly drawn) was tested, and the inhibition (Staphylococcus aureus [1]) was “Active”, the inhibition (Enterococcus faecalis [2]) was “Active” and the inhibition (Escherichia coli [3]) was “Active”. The inhibition (Pseudomonas aeruginosa [4]) was “Active” and the inhibition (Enterococcus faecalis [5]) was “Active”.

`CC1(C)CC[C@]2(C(=O)O)CC[C@]3(C)C(=CC[C@@H]4[C@@]5(C)C[C@@H](O)[C@H](O)[C@@](C)(CO)[C@@H]5CC[C@]43C)[C@@H]2C1` [ARJUNOLIC ACID] was tested, and the MIC (Staphylococcus aureus [6]) was 64 µg/mL, the MIC (Enterococcus faecalis [7]) was 64 µg/mL and the MIC (Escherichia coli [8]) was over 128 µg/mL. It also gave an MIC (Pseudomonas aeruginosa [9]) of over 128 µg/mL.

Work on `C[C@H]1[C@H](C)CC[C@]2(C(=O)O)CC[C@]3(C)C(=CC[C@@H]4[C@@]5(C)C[C@@H](O)[C@H](O)[C@@](C)(CO)[C@@H]5CC[C@]43C)[C@H]12` [ASIATIC ACID] yielded an MIC (Staphylococcus aureus [6]) of over 128 µg/mL, an MIC (Enterococcus faecalis [7]) of 128 µg/mL and an MIC (Escherichia coli [8]) of over 128 µg/mL. For the same compound, the MIC (Pseudomonas aeruginosa [9]) was over 128 µg/mL.

For `CC(C)(O/N=C(\C(=O)N[C@@H]1C(=O)N2C(C(=O)[O-])=C(C[n+]3ccccc3)CS[C@H]12)c1csc(N)n1)C(=O)O` [CEFTAZIDIME], the MIC (Escherichia coli [8]) was 10 µg/mL and the MIC (Pseudomonas aeruginosa [9]) was 10 µg/mL (≈ 18.3 µM).

Compound `C[C@H]1[C@H](C)CC[C@]2(C(=O)O)CC[C@]3(C)C(=CC[C@@H]4[C@@]5(C)C[C@@H](O)[C@H](O)C(C)(C)[C@@H]5CC[C@]43C)[C@H]12` [COROSOLIC ACID] has an MIC (Staphylococcus aureus [6]) of 32 µg/mL, an MIC (Enterococcus faecalis [7]) of 32 µg/mL and an MIC (Escherichia coli [8]) of over 128 µg/mL. For the same compound, the MIC (Pseudomonas aeruginosa [9]) was over 128 µg/mL.

`CC1(C)CC[C@]2(C(=O)O)CC[C@]3(C)C(=CC[C@@H]4[C@@]5(C)C[C@@H](O)[C@H](O)C(C)(C)[C@@H]5CC[C@]43C)[C@@H]2C1` [MASLINIC ACID] gave an MIC (Staphylococcus aureus [6]) of 64 µg/mL, an MIC (Enterococcus faecalis [7]) of 16 µg/mL and an MIC (Escherichia coli [8]) of over 128 µg/mL. It also gave an MIC (Pseudomonas aeruginosa [9]) of over 128 µg/mL.

For `CC1(C)CC[C@]2(C(=O)O)CC[C@]3(C)C(=CC[C@@H]4[C@@]5(C)CC[C@H](O)C(C)(C)[C@@H]5CC[C@]43C)[C@@H]2C1` [OLEANOLIC_ACID], the MIC (Staphylococcus aureus [6]) was over 128 µg/mL, the MIC (Enterococcus faecalis [7]) was 16 µg/mL and the MIC (Escherichia coli [8]) was over 128 µg/mL. The MIC (Pseudomonas aeruginosa [9]) was over 128 µg/mL.

For `C[C@H]1[C@H](C)CC[C@]2(C(=O)O)CC[C@]3(C)C(=CC[C@@H]4[C@@]5(C)CC[C@H](O)C(C)(C)[C@@H]5CC[C@]43C)[C@H]12` [URSOLIC ACID], the MIC (Staphylococcus aureus [6]) was 128 µg/mL, the MIC (Enterococcus faecalis [7]) was 16 µg/mL and the MIC (Escherichia coli [8]) was over 128 µg/mL. The MIC (Pseudomonas aeruginosa [9]) was over 128 µg/mL.

Compound `CN[C@H](CC(C)C)C(=O)N[C@H]1C(=O)N[C@@H](CC(N)=O)C(=O)N[C@H]2C(=O)N[C@H]3C(=O)N[C@H](C(=O)N[C@H](C(=O)O)c4cc(O)cc(O)c4-c4cc3ccc4O)[C@H](O)c3ccc(c(Cl)c3)Oc3cc2cc(c3O[C@@H]2O[C@H](CO)[C@@H](O)[C@H](O)[C@H]2O[C@H]2C[C@](C)(N)[C@H](O)[C@H](C)O2)Oc2ccc(cc2Cl)[C@H]1O` [VANCOMYCIN] has an MIC (Staphylococcus aureus [6]) of 2.5 µg/mL and an MIC (Enterococcus faecalis [7]) of 2.5 µg/mL.
